Measured values taken from ChEMBL document CHEMBL4619736, “Direct modifications of the cyclic peptide Polymyxin B leading to analogues with enhanced in vitro antibacterial activity” (Bioorg Med Chem Lett, 2020).
Converted amounts (≈) assume the structure as drawn. Numbered stars: 1 amine (or outer) side, 2 acyl side, 3 side chain; on linkers, the order of the positions; unused ones are H or OH. Bridge positions count the residues as written; N and C are the ends. Square brackets hold non-standard residues; d marks the D form. Peptide text beside a SMILES is read from it. * marks the point of attachment. X2 = O=C([C@@H](Cc1ccc(-c2ccncc2)cc1)N[*:1])[*:2]; GABA(3R-Bn) = O=C(C[C@H](CN[*:1])Cc1ccccc1)[*:2]; X1 = CC[C@H](C)CCCCC(=O)*; Dab = NCC[C@H](N)C(=O)O; Dap = NC[C@H](N)C(=O)O

How the values were obtained:
[1] = test system: Escherichia coli; experiment: Antibacterial activity against Escherichia coli ATCC 25922 by CLSI based broth microdilution method; type: functional
How it was run: (§1)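 Broth microdilution MIC per CLSI guidelines (M07-A9) in cation-adjusted Mueller-Hinton broth; panel of Gram-negative strains including clinical isolates with reduced polymyxin B susceptibility.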

[2] = test system: Escherichia coli; experiment: Antibacterial activity against Escherichia coli IHMA 940398 by CLSI based broth microdilution method; type: functional; how it was run: as §1
[3] = test system: Pseudomonas aeruginosa; experiment: Antibacterial activity against Pseudomonas aeruginosa IHMA 517175 by CLSI based broth microdilution method; type: functional; how it was run: as §1
[4] = test system: Pseudomonas aeruginosa; experiment: Antibacterial activity against Pseudomonas aeruginosa ATCC 27853 by CLSI based broth microdilution method; type: functional; how it was run: as §1
[5] = test system: Klebsiella pneumoniae; experiment: Antibacterial activity against Klebsiella pneumoniae IHMA 652780 by CLSI based broth microdilution method; type: functional; how it was run: as §1
[6] = test system: Klebsiella pneumoniae; experiment: Antibacterial activity against Klebsiella pneumoniae ATCC 4352 by CLSI based broth microdilution method; type: functional; how it was run: as §1
[7] = test system: Acinetobacter baumannii; experiment: Antibacterial activity against Acinetobacter baumannii IHMA 863866 by CLSI based broth microdilution method; type: functional; how it was run: as §1
[8] = test system: Acinetobacter baumannii; experiment: Antibacterial activity against Acinetobacter baumannii NCTC 13424 by CLSI based broth microdilution method; type: functional; how it was run: as §1
[9] = Ratio of test compound IC50 to polymyxin B IC50 for cytotoxicity against human HK2 cells incubated for 24 hrs by resazurin blue dye based assay; type: cell-based; details: HK-2 cells, read-out: Ratio IC50
How it was run: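 Confluent monolayers of human proximal tubule epithelial HK-2 cells exposed to compound for 24h at 37°C, 5% CO2; top concentration 1,000 or 3,000 μg/mL, semi-log dilutions, 9 points. Viability read with resazurin blue; log-concentration dose-response fit with bottom constrained to zero gives IC50, expressed relative to polymyxin B IC50 run in the same experiment.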

MIC [1] | MIC [2] | MIC [3] | MIC [4] | MIC [5] | MIC [6] | MIC [7] | MIC [8] | SMILES | selectivity ratio at 24 h [9]
0.5 µg/mL (≈ 0.39 µM) | 4 µg/mL (≈ 3.12 µM) | 2 µg/mL (≈ 1.56 µM) | 0.5 µg/mL (≈ 0.39 µM) | 0.5 µg/mL (≈ 0.39 µM) | 0.5 µg/mL (≈ 0.39 µM) | 4 µg/mL (≈ 3.12 µM) | 0.5 µg/mL (≈ 0.39 µM) | CC[C@H](C)CCCCC(=O)N[C@@H](CCN)C(=O)N[C@H](C(=O)N[C@@H](CCN)C(=O)N[C@H]1CCNC(=O)[C@H]([C@@H](C)O)NC(=O)[C@H](CCN)NC(=O)[C@H](CCN)NC(=O)[C@H](CC(C)C)NC(=O)[C@@H](Cc2ccc(Br)cc2)NC(=O)[C@H](CCN)NC1=O)[C@@H](C)O | –
0.25 µg/mL (≈ 0.224 µM) | 32 µg/mL (≈ 28.6 µM) | 32 µg/mL (≈ 28.6 µM) | 0.5 µg/mL (≈ 0.447 µM) | 16 µg/mL (≈ 14.3 µM) | 0.25 µg/mL (≈ 0.224 µM) | > 64 µg/mL | 0.5 µg/mL (≈ 0.447 µM) | CC(C)C[C@@H]1NC(=O)[C@@H](Cc2ccccc2)NC(=O)[C@H](CCN)NC(=O)[C@@H](NC(=O)[C@H](CN)NC(=O)[C@@H](NC(=O)[C@@H]2CNCCN2CC(C)C)[C@@H](C)O)CCNC(=O)[C@H]([C@@H](C)O)NC(=O)[C@H](CCN)NC(=O)[C@H](CCN)NC1=O | 16.6
0.125 µg/mL (≈ 0.109 µM) | 32 µg/mL (≈ 28 µM) | 8 µg/mL (≈ 6.99 µM) | 0.25 µg/mL (≈ 0.218 µM) | 4 µg/mL (≈ 3.5 µM) | – | 64 µg/mL (≈ 55.9 µM) | 0.06 µg/mL (≈ 0.0524 µM) | CC(C)C[C@@H]1NC(=O)[C@@H](CC2CCCCC2)NC(=O)[C@H](CCN)NC(=O)[C@@H](NC(=O)[C@H](CCN)NC(=O)[C@@H](NC(=O)C[C@H](CN)Cc2ccccc2)[C@@H](C)O)CCNC(=O)[C@H]([C@@H](C)O)NC(=O)[C@H](CCN)NC(=O)[C@H](CCN)NC1=O | 2.4
1 µg/mL (≈ 0.781 µM) | 8 µg/mL (≈ 6.25 µM) | 2 µg/mL (≈ 1.56 µM) | 1 µg/mL (≈ 0.781 µM) | 0.5 µg/mL (≈ 0.391 µM) | 0.5 µg/mL (≈ 0.391 µM) | 16 µg/mL (≈ 12.5 µM) | 1 µg/mL (≈ 0.781 µM) | CC[C@H](C)CCCCC(=O)N[C@@H](CCN)C(=O)N[C@H](C(=O)N[C@@H](CCN)C(=O)N[C@H]1CCNC(=O)[C@H]([C@@H](C)O)NC(=O)[C@H](CCN)NC(=O)[C@H](CCN)NC(=O)[C@H](CC(C)C)NC(=O)[C@@H](Cc2ccc(-c3ccccc3)cc2)NC(=O)[C@H](CCN)NC1=O)[C@@H](C)O | 0.14
0.25 µg/mL (≈ 0.221 µM) | 16 µg/mL (≈ 14.2 µM) | 4 µg/mL (≈ 3.54 µM) | 0.25 µg/mL (≈ 0.221 µM) | 4 µg/mL (≈ 3.54 µM) | 0.06 µg/mL (≈ 0.0531 µM) | 64 µg/mL (≈ 56.6 µM) | 0.125 µg/mL (≈ 0.111 µM) | CC(C)C[C@@H]1NC(=O)[C@@H](CC2CCCCC2)NC(=O)[C@H](CCN)NC(=O)[C@@H](NC(=O)[C@H](CN)NC(=O)[C@@H](NC(=O)C[C@H](CN)Cc2ccccc2)[C@@H](C)O)CCNC(=O)[C@H]([C@@H](C)O)NC(=O)[C@H](CCN)NC(=O)[C@H](CCN)NC1=O | 5.2
0.5 µg/mL (≈ 0.413 µM) | 8 µg/mL (≈ 6.61 µM) | 4 µg/mL (≈ 3.31 µM) | 1 µg/mL (≈ 0.827 µM) | 1 µg/mL (≈ 0.827 µM) | 0.5 µg/mL (≈ 0.413 µM) | 32 µg/mL (≈ 26.5 µM) | 0.5 µg/mL (≈ 0.413 µM) | CC[C@H](C)CCCCC(=O)N[C@@H](CCN)C(=O)N[C@H](C(=O)N[C@@H](CCN)C(=O)N[C@H]1CCNC(=O)[C@H]([C@@H](C)O)NC(=O)[C@H](CCN)NC(=O)[C@H](CCN)NC(=O)[C@H](CC(C)C)NC(=O)[C@@H](CC2CCCCC2)NC(=O)[C@H](CCN)NC1=O)[C@@H](C)O | –
0.25 µg/mL (≈ 0.21 µM) | 2 µg/mL (≈ 1.68 µM) | 1 µg/mL (≈ 0.839 µM) | 0.5 µg/mL (≈ 0.419 µM) | 0.5 µg/mL (≈ 0.419 µM) | 0.25 µg/mL (≈ 0.21 µM) | 0.5 µg/mL (≈ 0.419 µM) | 0.25 µg/mL (≈ 0.21 µM) | CC(C)C[C@@H]1CNC[C@@H](C(=O)N[C@H](C(=O)N[C@@H](CN)C(=O)N[C@H]2CCNC(=O)[C@H]([C@@H](C)O)NC(=O)[C@H](CCN)NC(=O)[C@H](CCN)NC(=O)[C@H](CC(C)C)NC(=O)[C@@H](Cc3ccc(-c4ccccc4)cc3)NC(=O)[C@H](CCN)NC2=O)[C@@H](C)O)C1 | 1.2
0.125 µg/mL (≈ 0.105 µM) | 8 µg/mL (≈ 6.7 µM) | 4 µg/mL (≈ 3.35 µM) | 0.5 µg/mL (≈ 0.419 µM) | 0.5 µg/mL (≈ 0.419 µM) | 0.25 µg/mL (≈ 0.209 µM) | 4 µg/mL (≈ 3.35 µM) | 0.125 µg/mL (≈ 0.105 µM) | CC(C)C[C@@H]1NC(=O)[C@@H](Cc2ccc(-c3ccccc3)cc2)NC(=O)[C@H](CCN)NC(=O)[C@@H](NC(=O)[C@H](CN)NC(=O)[C@@H](NC(=O)[C@@H]2CNCCN2CC(C)C)[C@@H](C)O)CCNC(=O)[C@H]([C@@H](C)O)NC(=O)[C@H](CCN)NC(=O)[C@H](CCN)NC1=O | 2.4
0.06 µg/mL (≈ 0.0537 µM) | 16 µg/mL (≈ 14.3 µM) | 8 µg/mL (≈ 7.17 µM) | 0.06 µg/mL (≈ 0.0537 µM) | 4 µg/mL (≈ 3.58 µM) | 0.125 µg/mL (≈ 0.112 µM) | > 64 µg/mL | 0.25 µg/mL (≈ 0.224 µM) | CC(C)C[C@@H]1NC(=O)[C@@H](Cc2ccccc2)NC(=O)[C@H](CCN)NC(=O)[C@@H](NC(=O)[C@H](CN)NC(=O)[C@@H](NC(=O)C[C@H](CN)C2CCCCC2)[C@@H](C)O)CCNC(=O)[C@H]([C@@H](C)O)NC(=O)[C@H](CCN)NC(=O)[C@H](CCN)NC1=O | 6.9
0.5 µg/mL (≈ 0.445 µM) | 8 µg/mL (≈ 7.13 µM) | 2 µg/mL (≈ 1.78 µM) | 0.5 µg/mL (≈ 0.445 µM) | 2 µg/mL (≈ 1.78 µM) | – | 32 µg/mL (≈ 28.5 µM) | 0.125 µg/mL (≈ 0.111 µM) | CC(C)C[C@@H]1NC(=O)[C@@H](CC2CCCCC2)NC(=O)[C@H](CCN)NC(=O)[C@@H](NC(=O)[C@H](CN)NC(=O)[C@@H](NC(=O)C[C@H](CN)C2CCCCC2)[C@@H](C)O)CCNC(=O)[C@H]([C@@H](C)O)NC(=O)[C@H](CCN)NC(=O)[C@H](CCN)NC1=O | –
1 µg/mL (≈ 0.781 µM) | 32 µg/mL (≈ 25 µM) | 32 µg/mL (≈ 25 µM) | 1 µg/mL (≈ 0.781 µM) | – | 1 µg/mL (≈ 0.781 µM) | – | 2 µg/mL (≈ 1.56 µM) | CC[C@H](C)CCCCC(=O)N[C@@H](CCN)C(=O)N[C@H](C(=O)N[C@@H](CCN)C(=O)N[C@H]1CCNC(=O)[C@H]([C@@H](C)O)NC(=O)[C@H](CCN)NC(=O)[C@H](CCN)NC(=O)[C@H](CC(C)C)NC(=O)[C@@H](Cc2ccc(-c3ccncc3)cc2)NC(=O)[C@H](CCN)NC1=O)[C@@H](C)O (X1-[Dab]T[Dab][Dab][Dab][X2]L[Dab][Dab]T; lactam 4-C) | 0.7
0.25 µg/mL (≈ 0.222 µM) | 32 µg/mL (≈ 28.5 µM) | 8 µg/mL (≈ 7.12 µM) | 0.125 µg/mL (≈ 0.111 µM) | – | 0.125 µg/mL (≈ 0.111 µM) | > 64 µg/mL | 0.125 µg/mL (≈ 0.111 µM) | CC(C)C[C@@H]1NC(=O)[C@@H](Cc2ccccc2)NC(=O)[C@H](CCN)NC(=O)[C@@H](NC(=O)[C@H](CN)NC(=O)[C@@H](NC(=O)C[C@H](CN)Cc2ccccc2)[C@@H](C)O)CCNC(=O)[C@H]([C@@H](C)O)NC(=O)[C@H](CCN)NC(=O)[C@H](CCN)NC1=O ({GABA(3R-Bn)}-T[Dap][Dab][Dab][dF]L[Dab][Dab]T; lactam 3-C) | 12

SMILES | MIC [1] | MIC [2] | MIC [3] | MIC [4] | MIC [5] | MIC [6] | MIC [7] | MIC [8] | selectivity ratio at 24 h [9]
CC[C@H](C)CCCCC(=O)N[C@@H](CCN)C(=O)N[C@H](C(=O)N[C@@H](CCN)C(=O)N[C@H]1CCNC(=O)[C@H]([C@@H](C)O)NC(=O)[C@H](CCN)NC(=O)[C@H](CCN)NC(=O)[C@H](CC(C)C)NC(=O)[C@@H](Cc2ccccc2)NC(=O)[C@H](CCN)NC1=O)[C@@H](C)O (X1-[Dab]T[Dab][Dab][Dab][dF]L[Dab][Dab]T; lactam 4-C) | 0.25 µg/mL (≈ 0.208 µM) | 16 µg/mL (≈ 13.3 µM) | 8 µg/mL (≈ 6.65 µM) | 0.5 µg/mL (≈ 0.415 µM) | 4 µg/mL (≈ 3.32 µM) | 0.125 µg/mL (≈ 0.104 µM) | 32 µg/mL (≈ 26.6 µM) | 0.25 µg/mL (≈ 0.208 µM) | 1
